Eleven compounds from ChEMBL document CHEMBL1136925, “Structure-activity relationship of cyanine tau aggregation inhibitors” (J Med Chem, 2009) can be followed below.

The source made the active and inactive calls. The rule behind the calls is not given here.

In general, IC50 refers to the concentration needed to halve the response being measured.

The nature of data set [1]: Inhibition of His-tagged human recombinant 2N4R tau protein aggregation assessed as inhibition octadecyl sulphate-induced fibrillation by filter trap assay.
The species named for data set [2] is Homo sapiens. Put plainly: Inhibition of human tau aggregation in human tau P301L mutant expressing JNPL3 transgenic mouse brain slices at 0.1 nM to 1 uM after 7 days. Type of data set: tissue-based. In a few lines: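 Slices from postnatal day 10 JNPL3 mice were cultured 14 days, then exposed 7 days to compound (0.1 nM–1 μM). The contralateral hemisphere received DMSO (0.008%) as control. RIPA extracts were equalized for total protein, incubated in 1% sarkosyl for 30 min at room temperature, and spun 100,000g for 1 h at 20°C. The insoluble pellet was boiled in SDS buffer, immunoblotted with CP27 and quantified by densitometry (n = 3) relative to vehicle.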

Data set [3] concerns Brain. Put plainly: Induction of apoptosis in human tau P301L mutant expressing JNPL3 transgenic mouse brain slice assessed as cleaved PARP1 after 7 days by densitometry. The note with it: 168 h. Format: tissue-based. In a few lines:
(§1)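 Cortex and hippocampus slices (400 μm) cut from postnatal day 10 JNPL3 mouse brain, cultured 14 days on membrane inserts in 25% serum medium, then dosed for 7 days. The contralateral hemisphere received DMSO vehicle (0.008% final) as within-animal control. Slices were sonicated in cold RIPA with protease/phosphatase inhibitors and spun 20,000g for 20 min at 4°C. Supernatant α-tubulin and cleaved PARP1 were immunoblotted and quantified by densitometry (n = 3), normalized to vehicle.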

Data set [4] relates to Brain. The data set is described as follows: Induction of apoptosis in human tau P301L mutant expressing JNPL3 transgenic mouse brain slice assessed as change in alpha-tubulin level at 1 nM after 7 days by densitometry. The conditions noted are these: 168 h, 0.001 µM. Format: tissue-based. In a few lines:
as §1

For data set [5], the species on record is Homo sapiens. The data set is described as follows: Inhibition of human tau aggregation in human tau P301L mutant expressing JNPL3 transgenic mouse brain slices at 100 nM.
For data set [6], the species on record is Homo sapiens. The data set is described as follows: Induction of human tau aggregation in human tau P301L mutant expressing JNPL3 transgenic mouse brain slices at >=300 nM.
For data set [7], the species on record is Homo sapiens. The data set is described as follows: Inhibition of His-tagged human recombinan2N4R tau protein aggregation assessed as inhibition octadecyl sulphate-induced fibrillation up to 10 uM by filter trap assay.
The species named for data set [8] is Homo sapiens. Put plainly: Inhibition of His-tagged human recombinan2N4R tau protein aggregation assessed as inhibition octadecyl sulphate-induced fibrillation at 10 uM by filter trap assay.

As to `CCCN1/C(=C/C=C/C2=[N+](CCC)c3ccccc3C2(C)C)C(C)(C)c2ccccc21`, in data set [1], the IC50 was found to be 2.57 µM. On the same count and under the same terms, the figure for `CCN1/C(=C/C(C)=C/c2sc3c4ccccc4ccc3[n+]2CC)Sc2c1ccc1ccccc21` is 3.29 µM; for `CCC(/C=C1\Sc2ccc(OC)cc2N1CCO)=C\c1sc2ccc(OC)cc2[n+]1CCO` it is 0.29 µM; for `CCN1/C(=C/C=C/C=C/C=C/c2sc3ccccc3[n+]2CC)Sc2ccccc21` it is 5 µM. Still for that read-out and setting: the figure for `CCN1/C(=C/C=C/c2sc3ccccc3[n+]2CC)Sc2ccccc21` is 0.96 µM; for `CC(/C=C1\Sc2ccccc2N1CCCS(=O)(=O)[O-])=C\c1sc2ccccc2[n+]1CCCS(=O)(=O)[O-].CC[n+]1ccccc1` it is over 10 µM. In the case of `CCN1/C(=C/C(C)=C/c2sc3ccccc3[n+]2CC)Sc2ccccc21.[I-]`, the half-inhibitory concentration (IC50) in data set [1] was found to be 0.28 µM. The outcome in the data set listed under Homo sapiens [2] and in the data set listed under Homo sapiens [6] was Active. Further, the Activity result in the data set on Brain [3] and with Brain [4] was “Non-toxic” each time. In addition, the result in the data set listed under Homo sapiens [5] was inactive. Regarding `CCN1/C(=C/c2sc3ccccc3[n+]2CC)Sc2ccccc21`, the IC50 in data set [1] worked out at 10 µM. Consider `CCCCCCN1/C(=C/C=C/c2sc3ccccc3[n+]2CCCCCC)Sc2ccccc21`, for which the IC50 in data set [1] was over 10 µM. The outcome in the data set listed under Homo sapiens [7] was inactive. With `CCN1/C(=C/C=C/c2oc3ccccc3[n+]2CC)Oc2ccccc21`, the IC50 in data set [1] is over 10 µM. In addition, in the data set listed under Homo sapiens [8], the outcome was inactive. Regarding `CCN1/C(=C/C=C/C=C/c2sc3ccccc3[n+]2CC)Sc2ccccc21` [DITHIAZANINE IODIDE], in data set [1], the IC50 amounted to 2.15 µM.
